Experimental data reported in ChEMBL document CHEMBL1158342, “Synthesis and biological activity evaluation of 1H-benzimidazoles via mammalian DNA topoisomerase I and cytostaticity assays” (Eur J Med Chem, 2009).
Activity calls are given as the source filed them. The calls are words filed in the database; no cut-off is given here.

How the values were obtained:
[1] = species on record: Bos taurus; experiment: Inhibition of calf thymus DNA topoisomerase 1-mediated relaxation of supercoiled pBR322 plasmid DNA at 1 ug/ml by agarose gel electrophoresis
Outline: (§1)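 Reaction contained 1 unit calf thymus topo I and supercoiled pBR322 in 35 mM Tris-HCl pH 8.0, 72 mM KCl, 5 mM MgCl2, 5 mM DTT, 5 mM spermidine and 0.1% BSA, with or without compound, at 37 °C. Products were run on 1% agarose in TBE at 5 V/cm, stained with ethidium bromide and photographed under UV. Supercoiled and relaxed bands were quantified from gel images.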

[2] = species on record: Bos taurus; experiment: Inhibition of calf thymus DNA topoisomerase 1-mediated relaxation of supercoiled pBR322 plasmid DNA by agarose gel electrophoresis; outline: as §1
[3] = test system: HeLa; experiment: Cytotoxicity against human HeLa cells after 72 hrs by MTT assay; assay type: functional, cell-based
Outline: (§2)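 Cells seeded at 5000/well and left to attach overnight, then given fresh medium containing compound over […] and incubated 72 h. Viability read by MTT: 4 h contact, crystals dissolved in DMSO over 60 min of shaking, absorbance at 545 nm. Untreated wells served as controls; DMSO at most 0.3%. Two plates with at least five parallel wells each; IC50 from fitted dose–response curves.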

[4] = test system: MCF7; experiment: Cytotoxicity against human MCF7 cells after 72 hrs by MTT assay; assay type: functional, cell-based; details: MCF7, 72 h; outline: as §2
[5] = test system: A-431; experiment: Cytotoxicity against human A431 cells after 72 hrs by MTT assay; assay type: functional, cell-based; details: A-431, 72 h; outline: as §2

Row | SMILES | inhibition [1] | inhibition [2] | IC50 [3] | IC50 [4] | IC50 [5]
1 | c1ccc(-c2nc3ccccc3[nH]2)c(OCCN2CCOCC2)c1 | inactive | Dose-dependent effect | – | – | –
2 | Clc1ccc2[nH]c(-c3ccccc3OCCN3CCCCC3)nc2c1 | inactive | Dose-dependent effect | – | – | –
3 | COc1cccc2c1C(=O)c1c(O)c3c(c(O)c1C2=O)C[C@@](O)(C(=O)CO)C[C@@H]3O[C@H]1C[C@H](N)[C@H](O)[C@H](C)O1 [DOXORUBICIN] | – | – | 0.16 µM | 0.31 µM | 0.19 µM
4 | CCN(CC)CCOc1ccccc1-c1nc2cc(Cl)ccc2[nH]1 | inactive | Dose-dependent effect | – | – | –

Further lines, with some results ahead:

Row | inhibition [1] | inhibition [2] | SMILES | IC50 [3] | IC50 [4] | IC50 [5]
5 | inactive | Dose-dependent effect | Clc1ccc2[nH]c(-c3ccccc3OCCN3CCOCC3)nc2c1 | – | – | –
6 | 90.2% | Dose-dependent effect | c1ccc(-c2nc3ccccc3[nH]2)c(OCCN2CCCC2)c1 | 19.8 µM | > 30 µM | > 30 µM
7 | 95.4% | Dose-dependent effect | Oc1ccccc1-c1nc2ccccc2[nH]1 | 26.4 µM | 16 µM | > 30 µM
8 | inactive | Dose-dependent effect | c1ccc(-c2nc3ccccc3[nH]2)c(OCCN2CCCCC2)c1 | – | – | –
9 | inactive | Dose-dependent effect | Clc1ccc2[nH]c(-c3ccccc3OCCN3CCCC3)nc2c1 | – | – | –
10 | 99% | Dose-dependent effect | Oc1ccccc1-c1nc2cc(Cl)ccc2[nH]1 | 6.04 µM | 6.94 µM | 6.16 µM
